Measured values as given in paper PMC2233693 (The Journal of General Physiology, 2000).
Positions count from the first letter of the chain named. Where two headings read alike, the source gives them in different places.

What was measured:
Format in all cases: biochemical
[1] = molecular target: T1, wild-type bovine olfactory CNG channel (α3 subunit) (Bos taurus, UniProt Q03041); assay: Blockage of macroscopic current by internal Ca2+, inside-out patches; conditions: read-out: K i for internal Ca2+ blockage, +80 mV, 1 mM cGMP, average
T1 sequence (Q03041 1-663): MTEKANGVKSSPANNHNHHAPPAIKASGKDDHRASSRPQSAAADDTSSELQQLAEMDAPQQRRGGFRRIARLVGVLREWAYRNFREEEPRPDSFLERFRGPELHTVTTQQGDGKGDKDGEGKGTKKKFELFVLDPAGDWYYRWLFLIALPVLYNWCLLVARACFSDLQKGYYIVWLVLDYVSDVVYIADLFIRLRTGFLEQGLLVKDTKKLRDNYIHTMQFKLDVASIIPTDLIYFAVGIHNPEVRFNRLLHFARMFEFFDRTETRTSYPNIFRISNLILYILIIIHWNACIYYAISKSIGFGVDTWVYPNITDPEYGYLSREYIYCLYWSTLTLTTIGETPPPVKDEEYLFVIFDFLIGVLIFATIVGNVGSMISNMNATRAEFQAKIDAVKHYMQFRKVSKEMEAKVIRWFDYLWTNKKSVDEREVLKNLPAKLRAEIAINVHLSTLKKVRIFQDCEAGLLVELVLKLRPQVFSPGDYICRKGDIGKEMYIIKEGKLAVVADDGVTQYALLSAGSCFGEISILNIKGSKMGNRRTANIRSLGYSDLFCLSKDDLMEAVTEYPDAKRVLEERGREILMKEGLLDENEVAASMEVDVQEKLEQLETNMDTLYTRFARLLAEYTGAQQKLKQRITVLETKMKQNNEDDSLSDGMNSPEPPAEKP

[2] = molecular target: T2, E340G mutant bovine olfactory CNG channel (Bos taurus, UniProt Q03041, E340G); assay: as above; conditions: read-out: K i for internal Ca2+ blockage, +80 mV, 1 mM cGMP, average
T2 sequence (Q03041 1-663 E340G): T1 sequence (Q03041 1-663) with E340G

[3] = molecular target: T1, wild-type bovine olfactory CNG channel (α3 subunit); assay: External Ca2+ blockage of single-channel current, outside-out patches; conditions: for effect on single-channel current: 5 μM cGMP; for n (single-channel Ca2+ blockage): Fig. 7 patch
Method in brief: (§1)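 Outside-out oocyte patches with cGMP in the pipette (wild-type 5 μM, E340G 1 mM) and increasing external Ca2+. Single-channel currents at +80 and −80 mV, filtered at 2 kHz, sampled at 10 kHz. Amplitudes from all-points histograms (30 s) fitted with summed Gaussians, normalised to divalent-free current, Hill-fitted for Ki and n. Two further patches per channel type.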

[4] = molecular target: T2, E340G mutant bovine olfactory CNG channel; assay: as above; conditions: for n (single-channel Ca2+ blockage): Fig. 7 patch
Method in brief: as §1

[5] = molecular target: T2, E340G mutant bovine olfactory CNG channel
[6] = molecular target: T3, E340Q mutant bovine olfactory CNG channel (Bos taurus, UniProt Q03041, E340Q); assay: Estimate from current variance versus mean amplitude of macroscopic currents; conditions: estimated from variance/mean at various cGMP concentrations
T3 sequence (Q03041 1-663 E340Q): T1 sequence (Q03041 1-663) with E340Q
Method in brief: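 Single-channel amplitude not directly measurable. Assuming a single open state, current amplitude and maximal open probability were estimated from the relation between current variance and mean amplitude of macroscopic currents recorded at various cGMP concentrations, in patches from mRNA-injected Xenopus oocytes.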

[7] = molecular target: T1, wild-type bovine olfactory CNG channel (α3 subunit); conditions: cGMP

SMILES	Ki [1] [mM]	Ki [2] [mM]	effect on single-channel current ([3]; 50 μM external Ca2+, −80 mV)	effect on single-channel current ([3]; 1 mM external Ca2+, −80 mV)	n (single-channel Ca2+ blockage) ([3]; +80 mV)	n (single-channel Ca2+ blockage) ([3]; −80 mV)	effect on single-channel amplitude ([4]; 1 or even 10 mM external Ca2+, 1 mM cGMP)	n (single-channel Ca2+ blockage) ([4]; +80 mV)	n (single-channel Ca2+ blockage) ([4]; −80 mV)	P max (+80 mV) ([5]; cGMP)	P max (−80 mV) ([5]; cGMP)	L, equilibrium gating constant ([5]; cGMP, allosteric model fit, mean ± SD)	EC50 ([5]; read-out: K 1/2 (single-channel open probability), cGMP, −80 mV, average) [µM]	EC50 ([5]; read-out: K 1/2,cG, −80 mV, single patch, Fig. 2 fit) [µM]	maximal open probability [6]	P max (+80 mV) [7]	P max (−80 mV) [7]	L, equilibrium gating constant ([7]; allosteric model fit, mean ± SD)
[Ca+2] [Ca^2+]	1 ± 0.7	1.5 ± 0.4	partial blockage	no current was detected	1	1.1	only slightly reduced	0.7	0.8									
Nc1nc2c(ncn2[C@@H]2O[C@@H]3COP(=O)(O)O[C@H]3[C@H]2O)c(=O)[nH]1 [cGMP]										0.77 ± 0.08	0.79 ± 0.06	5.2 ± 1.3	14 ± 5	11.6	0.9	0.993 ± 0.004	0.996 ± 0.001	334 ± 82
